For twelve compounds, IC50, EC0.01 (relative to paclitaxel) and relative resistance results are on record in ChEMBL document CHEMBL1131103, “Synthesis and biological evaluation of 2-acyl analogues of paclitaxel (Taxol)” (J Med Chem, 1998).

Experiment [1] deals with Panel ovarian (Carcinoma cell lines). The experiment is described as follows: Cytotoxic activity was measured against human Ovarian carcinoma cell lines. It counts as functional, cell-based. In short, it runs like this:
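Ovarian carcinoma line 1A9, a subclone of A2780, grown as monolayers in 96-well plates for 96 h at 37 °C, 5% CO₂. Cell protein quantitated (Skehan method). IC₅₀ = concentration inhibiting the increase in cell protein by 50%.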

The next experiment deals with Burkitts lymphoma cell. Nature of the experiment: Cytotoxic activity against was measured human Burkitt lymphoma cell lines. It counts as functional, cell-based. In short, it runs like this: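 CA46 Burkitt lymphoma cells in 5.0-mL suspension culture, counted after 24 h at 37 °C under 5% CO₂. IC₅₀ = drug concentration halving the increase in cell number. Highest concentration 100 nM. At least two independent experiments.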

The species named for experiment [2] is Bos taurus. Nature of the experiment: Polymerizing activity of tubulin in glutamate against bovine brain tubulin homogenate was measured at 0.8M concentrations. It counts as functional. In short, it runs like this: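 Bovine brain tubulin, purified to electrophoretic homogeneity, in 0.8 M monosodium glutamate (from 2 M stock, pH 6.6), room temperature, no GTP. Polymer removed by centrifugation. IC₅₀ = concentration reducing supernatant protein by 50% relative to drug-free control. Maximum 40 µM. At least three independent experiments, or at least two for IC₅₀ over 40 µM.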

The species named for experiment [3] is Bos taurus. Nature of the experiment: Polymerizing activity of tubulin in glutamate against bovine brain tubulin homogenate was measured at 0.4 M concentrations. It counts as functional. In short, it runs like this:
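Purified, electrophoretically homogeneous bovine brain tubulin assembled at room temperature without GTP or Mg²⁺ in 0.4 M monosodium glutamate (from 2 M stock, pH 6.6). Polymer pelleted by centrifugation. IC₅₀ = drug concentration lowering supernatant protein by 50% versus no-drug control. Up to 40 µM. At least three independent experiments, or at least two where IC₅₀ exceeded 40 µM.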

The subject of experiment [4] is Panel colon (Carcinoma cell lines). Nature of the experiment: Cytotoxic activity was measured against human colon carcinoma cell lines. It counts as functional, cell-based. The method, boiled down: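 HCT116 colon carcinoma monolayers in 96-well plates, 48 h at 37 °C under 5% CO₂. Cell protein measured. IC₅₀ = concentration giving 50% inhibition of the increase in cell protein.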

The species named for experiment [5] is Bos taurus. Nature of the experiment: Polymerizing activity of microtubule protein. It counts as functional. In short, it runs like this:
(§1)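 Twice-cycled microtubule protein, stored in liquid nitrogen, at 1.0 mg/mL final in 0.1 M MES, 1 mM EGTA, 0.5 mM MgCl₂, pH 6.6, 37 °C, no GTP. Compound at 2.5, 5.0 and 10 µM. Absorbance read every 10 s and initial linear slopes taken. EC0.01 = interpolated concentration giving an initial slope of 0.01 A unit/min.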

A further experiment concerns ptx-10/22. Nature of the experiment: Relative resistance was measured against human paclitaxel-resistant cell lines. It counts as functional, cell-based. The conditions noted are these: 1A9(PTX22).
For experiment [6], the species on record is Bos taurus. Nature of the experiment: Polymerizing activity of microtubule protein against the twice cycled microtubule protein. It counts as functional. In short, it runs like this:
as §1

The term IC50 denotes the concentration that gives 50% inhibition. In the case of `CCOc1cccc(C(=O)O[C@H]2[C@@H]3[C@]4(OC(C)=O)CO[C@@H]4C[C@H](O)[C@@]3(C)C(=O)[C@H](OC(C)=O)C3=C(C)[C@@H](OC(=O)[C@H](O)[C@@H](NC(=O)c4ccccc4)c4ccccc4)C[C@]2(O)C3(C)C)c1`, the IC50 in experiment [1] is 1.7 relative to paclitaxel; in the experiment with Burkitts lymphoma cell, 1 relative to paclitaxel; in the experiment filed under Bos taurus [2], 1.2 relative to paclitaxel; in the experiment filed under Bos taurus [3], 1.4 relative to paclitaxel; in experiment [4], 1.6 relative to paclitaxel. This compound also showed an EC0.01 (relative to paclitaxel) in the experiment listed under Bos taurus [5] of 1.1. This compound displayed a relative resistance with ptx-10/22 of 0.37.
Take `CC(=O)O[C@H]1C(=O)[C@@]2(C)[C@H]([C@H](OC(=O)c3cccc(F)c3)[C@]3(O)C[C@H](OC(=O)[C@H](O)[C@@H](NC(=O)c4ccccc4)c4ccccc4)C(C)=C1C3(C)C)[C@]1(OC(C)=O)CO[C@@H]1C[C@@H]2O`: the IC50 in experiment [1] is 0.4 relative to paclitaxel; in the experiment listed under Bos taurus [2], 2.6 relative to paclitaxel; in the experiment filed under Bos taurus [3], 1.2 relative to paclitaxel; in experiment [4], 0.45 relative to paclitaxel. In the experiment listed under Bos taurus [6], this compound returned an EC0.01 (relative to paclitaxel) of 0.7. In the experiment with ptx-10/22, this compound came in with a relative resistance of 0.96.
Take `CC(=O)O[C@H]1C(=O)[C@@]2(C)[C@H]([C@H](OC(=O)c3cccc([N+](=O)[O-])c3)[C@]3(O)C[C@H](OC(=O)[C@H](O)[C@@H](NC(=O)c4ccccc4)c4ccccc4)C(C)=C1C3(C)C)[C@]1(OC(C)=O)CO[C@@H]1C[C@@H]2O`: the IC50 is 1.3 relative to paclitaxel in experiment [1]; 1 relative to paclitaxel in the experiment on Burkitts lymphoma cell; 1.6 relative to paclitaxel in the experiment filed under Bos taurus [2]; > 1.7 relative to paclitaxel in the experiment filed under Bos taurus [3]; 0.88 relative to paclitaxel in experiment [4]. The compound further gave an EC0.01 (relative to paclitaxel) in the experiment listed under Bos taurus [6] of 0.69. Moreover, in the experiment with ptx-10/22, the relative resistance turned out to be 0.76.
Take `CC(=O)O[C@H]1C(=O)[C@@]2(C)[C@H]([C@H](OC(=O)c3cc(F)c(F)c(F)c3)[C@]3(O)C[C@H](OC(=O)[C@H](O)[C@@H](NC(=O)c4ccccc4)c4ccccc4)C(C)=C1C3(C)C)[C@]1(OC(C)=O)CO[C@@H]1C[C@@H]2O`: the IC50 in experiment [1] was 3.2 relative to paclitaxel; in the experiment with Burkitts lymphoma cell it was 1.3 relative to paclitaxel; in the experiment listed under Bos taurus [2], 4.7 relative to paclitaxel; in the experiment listed under Bos taurus [3], > 1.7 relative to paclitaxel; in experiment [4] it was 3.4 relative to paclitaxel. In addition, in the experiment listed under Bos taurus [6], the EC0.01 (relative to paclitaxel) came to 1.8. In the experiment with ptx-10/22, this compound registered a relative resistance of 0.62.
Consider `COc1ccccc1C(=O)O[C@H]1[C@@H]2[C@]3(OC(C)=O)CO[C@@H]3C[C@H](O)[C@@]2(C)C(=O)[C@H](OC(C)=O)C2=C(C)[C@@H](OC(=O)[C@H](O)[C@@H](NC(=O)c3ccccc3)c3ccccc3)C[C@]1(O)C2(C)C`, for which the IC50 is 1.4 relative to paclitaxel in experiment [1]; 0.67 relative to paclitaxel in the experiment with Burkitts lymphoma cell; 1.2 relative to paclitaxel in the experiment listed under Bos taurus [2]; > 1.7 relative to paclitaxel in the experiment filed under Bos taurus [3]; 1.9 relative to paclitaxel in experiment [4]. The EC0.01 (relative to paclitaxel) in the experiment listed under Bos taurus [6] worked out at 1.5. This compound displayed a relative resistance with ptx-10/22 of 0.95.
Take `CC(=O)O[C@H]1C(=O)[C@@]2(C)[C@H]([C@H](OC(=O)c3cccc(I)c3)[C@]3(O)C[C@H](OC(=O)[C@H](O)[C@@H](NC(=O)c4ccccc4)c4ccccc4)C(C)=C1C3(C)C)[C@]1(OC(C)=O)CO[C@@H]1C[C@@H]2O`: the IC50 was 1.6 relative to paclitaxel in experiment [1]; 2.3 relative to paclitaxel with Burkitts lymphoma cell; 3.1 relative to paclitaxel in the experiment filed under Bos taurus [2]; > 1.7 relative to paclitaxel in the experiment listed under Bos taurus [3]; 0.85 relative to paclitaxel in experiment [4]. For the same compound, the EC0.01 (relative to paclitaxel) in the experiment filed under Bos taurus [6] stood at 0.79. The relative resistance in the experiment with ptx-10/22 was 0.35.
Turning to `CC(=O)O[C@H]1C(=O)[C@@]2(C)[C@H]([C@H](OC(=O)c3ccc(F)c(F)c3)[C@]3(O)C[C@H](OC(=O)[C@H](O)[C@@H](NC(=O)c4ccccc4)c4ccccc4)C(C)=C1C3(C)C)[C@]1(OC(C)=O)CO[C@@H]1C[C@@H]2O`, the IC50 was 3.4 relative to paclitaxel in experiment [1]; 0.33 relative to paclitaxel in the experiment with Burkitts lymphoma cell; 3.1 relative to paclitaxel in the experiment filed under Bos taurus [2]; > 1.7 relative to paclitaxel in the experiment filed under Bos taurus [3]; 2.7 relative to paclitaxel in experiment [4]. The same compound showed an EC0.01 (relative to paclitaxel) in the experiment listed under Bos taurus [6] of 2.2. Also, the relative resistance in the experiment with ptx-10/22 came out at 0.57.
Turning to `CC(=O)O[C@H]1C(=O)[C@@]2(C)[C@H]([C@H](OC(=O)c3cccc(OC(C)C)c3)[C@]3(O)C[C@H](OC(=O)[C@H](O)[C@@H](NC(=O)c4ccccc4)c4ccccc4)C(C)=C1C3(C)C)[C@]1(OC(C)=O)CO[C@@H]1C[C@@H]2O`, the IC50 was 15 relative to paclitaxel in experiment [1]; 1.3 relative to paclitaxel with Burkitts lymphoma cell; > 8.9 relative to paclitaxel in the experiment filed under Bos taurus [2]; > 1.7 relative to paclitaxel in the experiment filed under Bos taurus [3]; 17 relative to paclitaxel in experiment [4]. This compound also returned an EC0.01 (relative to paclitaxel) in the experiment listed under Bos taurus [6] greater than 140. The compound also gave a relative resistance in the experiment on ptx-10/22 of 0.29.
As for `COc1cc(OC)cc(C(=O)O[C@H]2[C@@H]3[C@]4(OC(C)=O)CO[C@@H]4C[C@H](O)[C@@]3(C)C(=O)[C@H](OC(C)=O)C3=C(C)[C@@H](OC(=O)[C@H](O)[C@@H](NC(=O)c4ccccc4)c4ccccc4)C[C@]2(O)C3(C)C)c1`, the IC50 was 3.3 relative to paclitaxel in experiment [1]; 1 relative to paclitaxel in the experiment with Burkitts lymphoma cell; 4.7 relative to paclitaxel in the experiment listed under Bos taurus [2]; > 1.7 relative to paclitaxel in the experiment filed under Bos taurus [3]; 5.4 relative to paclitaxel in experiment [4]. The compound further registered an EC0.01 (relative to paclitaxel) in the experiment filed under Bos taurus [6] of 2.6. The compound further displayed a relative resistance in the experiment with ptx-10/22 of 0.57.
As to `CSc1cccc(C(=O)O[C@H]2[C@@H]3[C@]4(OC(C)=O)CO[C@@H]4C[C@H](O)[C@@]3(C)C(=O)[C@H](OC(C)=O)C3=C(C)[C@@H](OC(=O)[C@H](O)[C@@H](NC(=O)c4ccccc4)c4ccccc4)C[C@]2(O)C3(C)C)c1`, the IC50 is 3.3 relative to paclitaxel in experiment [1], 1 relative to paclitaxel in the experiment with Burkitts lymphoma cell, 2.7 relative to paclitaxel in the experiment listed under Bos taurus [2] and > 1.7 relative to paclitaxel in the experiment listed under Bos taurus [3]. This compound also came in with a relative resistance with ptx-10/22 of 0.52.
`CC(=O)O[C@H]1C(=O)[C@@]2(C)[C@H]([C@H](OC(=O)c3cc(F)c(F)cc3F)[C@]3(O)C[C@H](OC(=O)[C@H](O)[C@@H](NC(=O)c4ccccc4)c4ccccc4)C(C)=C1C3(C)C)[C@]1(OC(C)=O)CO[C@@H]1C[C@@H]2O`: the IC50 is 3.1 relative to paclitaxel in experiment [1]; 1 relative to paclitaxel in the experiment on Burkitts lymphoma cell; 3.1 relative to paclitaxel in the experiment listed under Bos taurus [2]; > 1.7 relative to paclitaxel in the experiment filed under Bos taurus [3]; 1.9 relative to paclitaxel in experiment [4]. The same compound yielded an EC0.01 (relative to paclitaxel) in the experiment listed under Bos taurus [6] of 1.5. This compound also came in with a relative resistance with ptx-10/22 of 0.48.
In the case of `CC(=O)O[C@H]1C(=O)[C@@]2(C)[C@H]([C@H](OC(=O)c3cc(N=[N+]=[N-])cc(N=[N+]=[N-])c3)[C@]3(O)C[C@H](OC(=O)[C@H](O)[C@@H](NC(=O)c4ccccc4)c4ccccc4)C(C)=C1C3(C)C)[C@]1(OC(C)=O)CO[C@@H]1C[C@@H]2O`, the IC50 in experiment [1] is 1.3 relative to paclitaxel; with Burkitts lymphoma cell it was 1 relative to paclitaxel; in the experiment listed under Bos taurus [2] it was 4 relative to paclitaxel; in the experiment listed under Bos taurus [3], > 1.7 relative to paclitaxel; in experiment [4], 1.6 relative to paclitaxel. The EC0.01 (relative to paclitaxel) in the experiment listed under Bos taurus [6] stood at 0.67. This compound also had a relative resistance in the experiment on ptx-10/22 of 0.4.
